High-throughput results from PubChem BioAssay.
Shown are actives, neighbours in structure and some others; about 2.4% of the full set was active somewhere.
NPY-Y1 PAM-ag = potentiates or activates human NPY-Y1 receptor. activation, % at 3.6 µM. AID 1304. NPY-Y1 expressing cells, potentiator/agonist activation. 220,000 tested, 0.37% active. P25929; in the data active = activation above about 33%, passing the limit was not always enough;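 also: cells stimulated with NPY at EC10 then isoproterenol at EC100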
NPY-Y2 antag = antagonists of human neuropeptide Y receptor Y2 | NPY-Y2 expressing cells, antagonist mode | inhibition, % at 2.7 µM | 140,000 tested, 0.99% active | P49146 | AID 793; in the data active = inhibition above about 17%
Target sequence (P49146 whole entry, looked up): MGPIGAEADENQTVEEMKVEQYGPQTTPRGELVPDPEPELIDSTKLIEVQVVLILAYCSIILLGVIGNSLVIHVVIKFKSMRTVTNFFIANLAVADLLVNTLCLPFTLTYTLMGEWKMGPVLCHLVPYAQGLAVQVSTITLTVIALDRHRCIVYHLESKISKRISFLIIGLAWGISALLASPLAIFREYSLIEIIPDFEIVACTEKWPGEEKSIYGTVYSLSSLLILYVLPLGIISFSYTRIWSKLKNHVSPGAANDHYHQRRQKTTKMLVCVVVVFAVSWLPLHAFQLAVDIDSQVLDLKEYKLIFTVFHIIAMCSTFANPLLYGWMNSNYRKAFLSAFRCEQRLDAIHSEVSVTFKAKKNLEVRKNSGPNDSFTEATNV
S1P4 ag = human S1P4 receptor agonism; O95977; S1P4-expressing cell line, agonist reporter assay; 220,000 tested, 0.35% active; activation, % at 4.98 µM; AID 1509; in the data active = activation above about 11%
Target sequence (O95977 whole entry, looked up): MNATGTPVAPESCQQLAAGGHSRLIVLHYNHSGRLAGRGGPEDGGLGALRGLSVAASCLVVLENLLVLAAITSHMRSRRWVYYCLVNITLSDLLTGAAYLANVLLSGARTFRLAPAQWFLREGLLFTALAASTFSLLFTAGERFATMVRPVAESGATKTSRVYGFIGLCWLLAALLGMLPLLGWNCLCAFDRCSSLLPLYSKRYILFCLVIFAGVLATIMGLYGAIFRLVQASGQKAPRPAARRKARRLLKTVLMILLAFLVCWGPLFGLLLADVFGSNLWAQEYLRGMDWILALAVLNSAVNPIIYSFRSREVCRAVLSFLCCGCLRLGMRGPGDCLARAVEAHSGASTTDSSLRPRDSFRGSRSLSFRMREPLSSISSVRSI
S1P4 antag = human S1P4 receptor antagonism; O95977; AID 1510; 220,000 tested, 0.26% active; S1P4-expressing cells, antagonist mode, reporter read-out; inhibition, % at 4.98 µM; in the data active = inhibition above about 29%
NPY-Y1 antag = antagonists of human neuropeptide Y receptor Y1; inhibition, % at 3.6 µM; 200,000 tested, 1% active; HEK293-CNG Y1 cells, membrane potential fluorescence; NPY at EC95, then isoproterenol; P25929;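 active = inhibition above the campaign mean inhibition of all tested compounds plus 3 SD, cut at about 20% in these data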
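Assay system: HEK293 Y1/CNG channel cell line; Doses: single compound dose of 3.6 µM, 0.4% DMSO; Timing: dye 3 h, compound 60 min room temperature, stimulation 45 min; Technique: Membrane-potential fluorescent dye readout; Measure: % inhibition of NPY effect.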
NPY2 pot ag = potentiates or activates human NPY-Y2 receptor. AID 1359. activation, % at 3.6 µM. 220,000 tested, 0.45% active. cells expressing NPY-Y2, potentiator/agonist read-out; in the data active = activation above about 27%;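 also: cells stimulated with NPY near EC25 plus isoproterenol at EC100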
NPY-Y1 pot conf = confirmation of human NPY-Y1 receptor potentiators or agonists. shares compounds with NPY-Y1 PAM-ag. cell-based NPY-Y1 potentiator/agonist assay. activation, % at 3.6 µM. 280 tested, 20% active. AID 1546; in the data active = activation above about 45%;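 also: cells challenged with NPY at its EC10 plus isoproterenol stimulus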
NPY-Y2 counter = NPY-Y2 potentiation or agonism as NPY-Y1 counter-screen; 280 tested, 20% active; activation, % at 3.6 µM; HEK293-CNG cells, membrane-potential fluorescence (FLIPR), 1536-well; AID 1649; shares compounds with NPY-Y1 PAM-ag; in the data active = activation above about 33%
NPY-Y1 agonist = human NPY-Y1 agonism as potentiator counter-screen; shares compounds with NPY-Y1 PAM-ag; HEK293 Y1-CNGC, membrane potential fluorescence, agonist mode; activation, % at 3.6 µM; 280 tested, 50% active;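 active = percent activation above the mean of DMSO-only control wells plus 3 SD of those wells, cut at about 18% in these data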;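 also: cells challenged with isoproterenol plus Ro 20-1724 with no NPY in test wells; Y1 agonism lowers isoproterenol-driven cAMP and reduces probe fluorescence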
NPY-Y2 agonist = human NPY-Y2 agonism as NPY-Y1 counter-screen; shares compounds with NPY-Y1 PAM-ag; HEK293 Y2-CNGC, membrane potential fluorescence, agonist mode; activation, % at 3.6 µM; 280 tested, 67% active; AID 1698;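 active = activation above the solvent-only control wells' mean plus 3 SD, cut at about 11% in these data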;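 also: agonism lowers cAMP so well fluorescence drops in active wells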
CNGC counter = counter-screen for NPY-Y1 potentiators or agonists: CNG channel inhibitors; inhibition, % at 3.6 µM; HEK293-CNG parental, isoproterenol cAMP, membrane potential fluorescence; 280 tested, 42% active; shares compounds with NPY-Y1 PAM-ag;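 active = inhibition above the mean of stimulated solvent-only control wells plus 3 SD, cut at about 22% in these data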
S1P4 antag cf = confirmation of human S1P4 receptor antagonists. inhibition, % at 4.98 µM. S1P4-expressing cell line, antagonist mode, reporter read-out. 520 tested, 71% active. shares compounds with S1P4 antag. AID 1524; in the data active = inhibition above about 30%
S1P1 antagonist = human S1P1 antagonism as S1P4 antagonist counter-screen; shares compounds with S1P4 antag; cell-based S1P1 antagonist counterscreen, inhibition; inhibition, % at 4.98 µM; 520 tested, 37% active; AID 1564; in the data active = inhibition above about 40%;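 also: receptor stimulated with S1P near its EC80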
Large screens that a line does not name were inactive (follow-up assays come after a bar, where shown).

O=[N+]([O-])c1cc(S(=O)(=O)N2CCCC2)ccc1SCCO	none (no result: NPY-Y2 antag)
CSc1ccccc1C(=O)Nc1ccccc1C(=O)NC(C)C	none (no result: NPY-Y2 antag)
O=[N+]([O-])c1cc(S(=O)(=O)Nc2cccc(Cl)c2)ccc1N/N=C/c1ccc(N2CCOCC2)cc1	NPY-Y1 PAM-ag 65.7 (no result: NPY-Y2 antag, NPY-Y1 antag) | NPY-Y1 pot conf 53.1 | NPY-Y2 counter 61.0 | NPY-Y1 agonist 44.1 | NPY-Y2 agonist 61.4 | CNGC counter 46.8
O=C1C2CC=C(Cl)CC2C(=O)N1CC1OCCc2ccccc21 (centres undefined)	none
C=CC(=O)N1c2ccccc2Sc2ccc(NC(=O)OCC)cc21	NPY-Y1 PAM-ag 42.0 | NPY-Y1 pot conf inactive | NPY-Y2 counter inactive | NPY-Y1 agonist 19.8 | NPY-Y2 agonist 13.1 | CNGC counter inactive
Cc1cc(C)c(/C([O-])=C(/C(=S)Nc2ccc(SC(F)F)cc2)[n+]2ccccc2)cc1C	NPY-Y1 PAM-ag 40 (no result: NPY-Y2 antag) | NPY-Y1 pot conf 69 | NPY-Y2 counter 47 | NPY-Y1 agonist 52 | NPY-Y2 agonist 52 | CNGC counter 56
Cc1cccc(OCC(=O)N/N=C\c2cccn2C)c1C	none (no result: NPY-Y2 antag)
[O-]/C(=C(\C(=S)Nc1ccc(SC(F)F)cc1)[n+]1ccccc1)c1cc(Cl)ccc1Cl	NPY-Y1 PAM-ag 47 (no result: NPY-Y2 antag) | NPY-Y1 pot conf 62 | NPY-Y2 counter 35 | NPY-Y1 agonist 38 | NPY-Y2 agonist 25 | CNGC counter 49
CCCCCCCCCCCCCCCCn1cc[n+](CC(C)=O)c1	NPY-Y1 PAM-ag 58 (no result: NPY-Y2 antag) | NPY-Y1 pot conf 58 | NPY-Y2 counter inactive | NPY-Y1 agonist 38 | NPY-Y2 agonist 19 | CNGC counter 28
O=S(=O)(c1ccccc1)N1CCC(O)(CSc2ccc(F)cc2)CC1	none (no result: NPY-Y2 antag)
Cc1nc2c3ccccc3nc(SCC(=O)N3CC(C)CC(C)C3)n2n1 (centres undefined)	none
O=C(COC(=O)C12CC3CC(CC(C3)C1)C2)Nc1ccc([N+](=O)[O-])cc1Cl	none
Cc1cc(N2CCC(C(=O)Nc3ccc(F)cc3)CC2)nc(-c2ccccc2)n1	none
COC(=O)c1ccc(/C=C(\C#N)c2nc3ccccc3s2)cc1	none
COc1ccccc1OCCNC(=O)/C=C/c1ccc([N+](=O)[O-])cc1	none
Cc1ccc(-c2cc(C(=O)O)n(-c3ccc(S(N)(=O)=O)cc3)n2)cc1	none (no result: NPY-Y2 antag)
C=CCn1c(SCC(=O)Nc2sccc2C(N)=O)nc2ccc(Cl)cc2c1=O	NPY-Y1 PAM-ag 38 | NPY-Y1 pot conf inactive | NPY-Y2 counter inactive | NPY-Y1 agonist inactive | NPY-Y2 agonist 19 | CNGC counter inactive
COCCN(C(=O)CNC(=O)c1cccs1)C(C(=O)NC1CCCC1)c1cccs1 (centres undefined)	none
O=C(COc1ccc(S(=O)(=O)NC2CCCCC2)cc1Cl)N1CCN(c2ccccc2)CC1	NPY-Y1 PAM-ag 41 | NPY-Y1 pot conf inactive | NPY-Y2 counter inactive | NPY-Y1 agonist inactive | NPY-Y2 agonist inactive | CNGC counter inactive
N#C/C(=C(/O)c1cc2ccccc2o1)c1nc2ccccc2s1	NPY-Y1 PAM-ag 49 (no result: NPY-Y2 antag, NPY-Y1 antag) | NPY-Y1 pot conf inactive | NPY-Y2 counter inactive | NPY-Y1 agonist inactive | NPY-Y2 agonist 11 | CNGC counter inactive
CCc1nc2ccccc2c(C(=O)OCC(=O)C(C)(C)C)c1C	none (no result: NPY-Y2 antag)
CC(C)(C)OC(=O)NCCCCCNC(=O)c1[nH]cnc1C(=O)N[C@@H](CCCCNC(=O)OC(C)(C)C)C(=O)OC(C)(C)C	none (no result: NPY-Y2 antag)
COc1ccc(S(=O)(=O)Nc2ccccc2C(=O)Nc2nc(-c3ccc(F)cc3)cs2)cc1OC	NPY-Y1 PAM-ag 39 | NPY-Y1 pot conf inactive | NPY-Y2 counter inactive | NPY-Y1 agonist inactive | NPY-Y2 agonist inactive | CNGC counter inactive
Brc1ccc(C=Nc2ccc(Nc3ccccc3)cc2)s1	NPY-Y1 PAM-ag 40 | NPY-Y1 pot conf inactive | NPY-Y2 counter inactive | NPY-Y1 agonist inactive | NPY-Y2 agonist 17 | CNGC counter inactive
CCOC(=O)C1=NN(c2ccccc2)C2(S1)SC(C(C)=O)=C(C)N2c1ccccc1 (centres undefined)	none
Cc1ccccc1NCC(=O)N/N=C/c1c[nH]c2ccccc12	NPY-Y1 PAM-ag 46 (no result: NPY-Y2 antag) | NPY-Y1 pot conf inactive | NPY-Y2 counter inactive | NPY-Y1 agonist 27 | NPY-Y2 agonist 18 | CNGC counter 29
COc1ccc(OC)c2sc(NC(=O)c3ccc(S(=O)(=O)N(C)C)cc3)nc12	NPY-Y1 PAM-ag 34.2 | NPY-Y1 pot conf inactive | NPY-Y2 counter inactive | NPY-Y1 agonist inactive | NPY-Y2 agonist 17.9 | CNGC counter inactive
Cc1cccc(-c2noc(CN(C(=O)c3ccc4c(c3)OCO4)C(C)C)n2)c1	none
CC(C)(C)OC(=O)NCCCCCNC(=O)c1[nH]cnc1C(=O)N[C@@H](Cc1ccccc1)C(=O)OCc1ccccc1	NPY-Y1 PAM-ag 57.7 (no result: NPY-Y2 antag) | NPY-Y1 pot conf 47.2 | NPY-Y2 counter inactive | NPY-Y1 agonist 31.8 | NPY-Y2 agonist 18.6 | CNGC counter 27.8
CC1=C(C)/C(=N\OS(=O)(=O)c2ccccc2)C=CC1=O	NPY-Y1 PAM-ag 70, S1P4 antag 42 | NPY-Y1 pot conf inactive | NPY-Y2 counter inactive | NPY-Y1 agonist inactive | NPY-Y2 agonist 13 | CNGC counter inactive | S1P4 antag cf 69 | S1P1 antagonist inactive
CCNS(=O)(=O)c1ccc(OC)c(C(=O)NC2CCCCC2)c1	none (no result: NPY-Y2 antag)
